Bioassay records from PubChem BioAssay.
Rows were chosen to be rich in hits. Some 2.6% of all compounds tested hit in one or more screens of this group.
SENP7 block: SENP7 protease inhibition; 330,000 compounds, 1.5% hits; inhibition, % at 5 µM; recombinant SENP7, Z-RLRGG-aminoluciferin luminescence, 40 min;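 active = inhibition above about 50% at the single test dose, limit read from the data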
SENP1 inh: blocks the human SENP1 SUMO protease catalytic domain. recombinant SENP1 catalytic domain, CyPet-SUMO1-YPet FRET cleavage. inhibition, % at 10 µM. 360,000 compounds, 0.21% hits. AID 624204;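 active = inhibition at least 30% at 10 µM, raw YFP signal under a set limit, fluorescence ratio 0.5 to 1.5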
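Test system: recombinant human SENP1 catalytic domain, His6-tagged / Medium: pH 8 Tris buffer with EDTA, NaCl, BME, BSA, NP40, catalase / Also added: SUMO1 FRET substrate flanked by Cypet and Ypet, 25 nM / Times: 50 min reaction at room temperature / Signal: FRET, CFP and YFP emission / Control set: no-enzyme low control and enzyme-plus-DMSO high control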
SENP8 block-1: blocks the human protease SENP8 | Q96LD8 | purified SENP8, Z-RLRGG-aminoluciferin cleavage, luminescence | inhibition, % at 10 µM | 330,000 compounds, 1.2% hits | AID 2540; in the data active = inhibition above about 50%
Platelet DG rel: platelet dense granule release activity; human platelet-rich plasma, SFLLRN dense granule ATP release, luminescence; inhibition, %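 (compounds screened at 7.5 µM in platelet-rich plasma)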; 300,000 compounds, 0.22% hits; AID 1663;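 active = mean replicate score, as percent of positive control, at or above 50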
SENP6 block: blocks the human protease SENP6; Q9GZR1; Recombinant SENP6 catalytic domain, aminoluciferin luminescence; inhibition, % at 10 µM; 330,000 compounds, 1.8% hits; AID 2599;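 active = inhibition above about 50% at the single tested dose, limit read from the data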
Target sequence (Q9GZR1 628-1112 limits assumed): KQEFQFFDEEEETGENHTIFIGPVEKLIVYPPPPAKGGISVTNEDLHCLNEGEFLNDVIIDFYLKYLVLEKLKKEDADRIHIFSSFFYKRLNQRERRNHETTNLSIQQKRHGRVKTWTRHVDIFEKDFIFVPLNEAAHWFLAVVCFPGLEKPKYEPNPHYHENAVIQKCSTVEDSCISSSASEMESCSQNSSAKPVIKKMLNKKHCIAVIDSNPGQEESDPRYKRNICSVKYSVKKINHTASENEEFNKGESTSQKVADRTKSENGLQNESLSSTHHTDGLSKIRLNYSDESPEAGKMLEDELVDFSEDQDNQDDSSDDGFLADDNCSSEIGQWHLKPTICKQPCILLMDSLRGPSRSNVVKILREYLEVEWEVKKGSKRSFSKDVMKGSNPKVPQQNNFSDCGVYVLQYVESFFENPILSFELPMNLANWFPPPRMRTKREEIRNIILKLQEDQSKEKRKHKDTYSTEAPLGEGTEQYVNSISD
SENP8 block-2: inhibitors of human SENP8 protease. inhibition, % at 20 µM. 360,000 compounds, 0.64% hits. recombinant SENP8, Nedd8 substrate fluorescence. Q96LD8; in the data active = inhibition mostly above about 40%, no sharp cut-off; inactive = mostly below about 27%
SENP8 conf: confirmation of human SENP8 protease inhibitors | shares compounds with SENP7 block | Recombinant SENP8, Z-RLRGG-aminoluciferin luminescence, 60 min | inhibition, % at 12.5 µM | 6,200 compounds, 40% hits | AID 488912;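 active = mean inhibition across replicates above about 50%, limit read from the data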
SENP6 conf: human SENP6 inhibition, confirmed. shares compounds with SENP7 block. recombinant SENP6, Z-RLRGG-aminoluciferin luminescence. inhibition, % at 12.5 µM. 6,200 compounds, 58% hits
SENP7 conf: confirmation of human SENP7 protease inhibitors. shares compounds with SENP7 block. recombinant SENP7, Z-RLRGG-aminoluciferin luminescence, 40 min. inhibition, % at 12.5 µM. 6,200 compounds, 69% hits
Casp3 select: inhibits human caspase-3 in SENP selectivity test | shares compounds with SENP7 block | purified caspase-3, Z-DEVD-aminoluciferin luminescence, 60 min | 6,200 compounds, 60% hits | AID 488918 | inhibition, % at 12.5 µM;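 active = mean inhibition above about 50%, limit read from the data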
Target sequence (P42574 28-227 limits assumed): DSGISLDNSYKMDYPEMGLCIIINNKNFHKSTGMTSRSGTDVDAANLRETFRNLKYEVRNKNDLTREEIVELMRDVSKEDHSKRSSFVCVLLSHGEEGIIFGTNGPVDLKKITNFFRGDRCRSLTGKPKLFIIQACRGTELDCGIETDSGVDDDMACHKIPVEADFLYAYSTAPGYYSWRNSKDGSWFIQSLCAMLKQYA
SENP luc ctr: counter-screen for SENP inhibitors: luminescence interference | shares compounds with SENP7 block | Pre-incubated SENP8/Z-RLRGG-aminoluciferin, luciferase luminescence interference | inhibition, % at 12.5 µM | 6,200 compounds, 39% hits | AID 488919;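 active = mean inhibition above about 50% when retested at one dose, limit read from the data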
Hits are given with their value; . = inactive; / = no result given.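 Rule for the calls, unless noted: active = mean inhibition above about 50% in the one-dose retest (limit read from the data); inactive = the rest.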

SMILES | SENP7 block | SENP1 inh | SENP8 block-1 | Platelet DG rel | SENP6 block | SENP8 block-2 | SENP8 conf | SENP6 conf | SENP7 conf | Casp3 select | SENP luc ctr
Cc1ccc(C(=O)Nc2cc3ccccc3oc2=O)cc1 | 97.7 | . | 89.3 | 49.7 | 90.8 | . | . | . | . | 55.5 | .
Cc1c(N2C(=O)/C(=C\c3ccccc3O)SC2=S)c(=O)n(-c2ccccc2)n1C | . | . | . | . | . | . | / | / | / | / | /
O=[N+]([O-])c1ccc2nc(-c3ccccc3)oc2c1 | 71 | . | 63 | . | 77 | . | 54 | 59 | 78 | 70 | .
Cc1c(NC(=O)c2ccccc2NC(=O)c2ccccc2)cccc1C(=O)O | . | . | . | . | . | . | / | / | / | / | /
O=S(=O)(O)c1cccc(N=Nc2c(O)ccc3ccccc23)c1 | 92 | . | 94 | . | 99 | . | 98 | 99 | 102 | 97 | 96
CCOC(=O)[C@@H]1[C@H]2COc3cc(OC)ccc3[C@@H]2N2C(=O)N(c3ccc(F)cc3)C(=O)[C@]12C | . | . | . | . | . | . | / | / | / | / | /
Cc1ccnc(NC(=O)c2cc3ccccc3o2)c1 | 98.6 | . | 90.2 | . | 94.3 | . | 96.0 | 96.7 | 101.5 | 96.6 | 94.1
N=C1/C(=C/c2cccs2)C(=O)N=C2SN=C(SCc3ccccc3)N12 | . | . | . | . | 65.9 | . | . | 59.4 | . | . | .
CCOc1ccc(N2CC(NC(=O)c3cccc4ccccc34)CC2=O)cc1 (stereo not drawn) | . | . | . | . | . | . | / | / | / | / | /
Cc1ccccc1NC(=O)COC(=O)COc1ccc2ccc(=O)oc2c1 | / | . | / | / | / | . | / | / | / | / | /
Cc1[nH]n(-c2ccc([N+](=O)[O-])cc2)c(=O)c1C=NCCc1ccc(S(N)(=O)=O)cc1 | . | . | . | . | . | . | / | / | / | / | /
CCCCCCCCN1C(=O)[C@H](CC(=O)NCc2cccc(C(F)(F)F)c2)C[C@@]2(C(=O)OC)CC(C)(C)CC=C12 | / | . | / | / | / | . | / | / | / | / | /
COc1ccc(-c2cc(NC=O)c3ncc(-c4cccc(C(=O)N(C)C)c4)n3c2)cn1 | / | . | / | / | / | . | / | / | / | / | /
COc1ccc2oc3ccc(OC)cc3c(=O)c2c1 | 89.3 | . | 62.1 | . | . | . | . | 53.3 | 69.5 | . | .
CC(=O)Nc1ccc(/C=C2/Sc3ccccc3C2=O)cc1 | 94 | . | 62 | . | 66 | . | . | . | . | . | .
Cc1ncc(C(O)c2ccc(N(C)C)cc2)n1Cc1ccccc1 (stereo not drawn) | / | . | / | / | / | . | / | / | / | / | /
Cc1ccc(NC(=O)c2ccc(Cl)nc2)cc1 | . | . | . | . | . | . | / | / | / | / | /
Oc1ccc(C=Nc2ccccc2-c2nc3ccccc3[nH]2)c(O)c1 | . | . | . | . | . | . | / | / | / | / | /
Cc1cccc(NC(=O)NC2CC(=O)N(c3ccc4c(c3)OCCO4)C2)n1 (stereo not drawn) | . | . | . | . | . | . | / | / | / | / | /
CN(C)c1ccc(/C=N\Nc2ccccn2)cc1 | 54.2 | . | . | . | 68.1 | . | 58.0 | 56.9 | 86.2 | 67.8 | .
Cc1nc(NC(=O)c2ccc(Br)o2)sc1C | 81 | . | 63 | . | 86 | . | 73 | 78 | 95 | 89 | .
O=C(OCC(=O)N1CCc2ccccc21)c1ccccc1F | . | . | . | . | 58 | . | . | . | 76 | 64 | .
CCc1cc2c(=O)c(-c3ccc4c(c3)OCCO4)coc2cc1OC(=O)c1ccco1 | 73 | . | . | . | . | . | . | . | . | . | .
Cc1ccc(C(=O)N2c3ccccc3CC2C)o1 (stereo not drawn) | 94 | . | 90 | . | 85 | . | 94 | 96 | 101 | 97 | 83
O=C(Nc1ccccc1)c1ccccc1NC(=O)c1ccccc1C(=O)O | . | . | . | . | . | . | / | / | / | / | /
SMILES | SENP7 block | SENP1 inh | SENP8 block-1 | Platelet DG rel | SENP6 block | SENP8 block-2 | SENP8 conf | SENP6 conf | SENP7 conf | Casp3 select | SENP luc ctr
CC(C)c1ccc(N=Cc2c(O)c3ccccc3oc2=O)cc1 | 91 | . | 63 | . | 85 | . | 58 | 60 | 77 | . | .
O=c1cc(CN2CCc3ccccc3C2)nc2sccn12 | . | . | . | . | . | . | / | / | / | / | /
CCOC(=O)COn1c(-c2cccc(Cl)c2)nc2ccc([N+](=O)[O-])cc21 | 90 | . | 87 | . | 94 | . | 81 | 81 | 92 | 65 | 69
Cc1ccc(S(=O)(=O)c2c(C)cc(C)nc2Cl)cc1 | . | . | . | . | 61.9 | . | . | . | . | . | .
Cc1ccnc(NC(=O)Nc2ccc3c(c2)OCO3)c1 | 70.0 | . | . | . | . | . | . | . | . | . | .
COc1ccc(OC(=O)c2cc3ccccc3o2)cc1 | 70.7 | . | . | . | 60.8 | . | . | . | 88.9 | . | .
Cc1ncoc1C(=O)Nc1ncc([N+](=O)[O-])s1 | 97 | . | 93 | . | 95 | . | 99 | 100 | 103 | 99 | 98
Cc1csc(NC(=O)c2ccc(Br)s2)n1 | . | . | . | . | 55 | . | . | . | 77 | . | .
CCCCN(C(=O)c1cc(Cl)nc2ccccc12)c1c(N)n(Cc2ccccc2)c(=O)[nH]c1=O | . | . | . | . | . | . | / | / | / | / | /
COc1cc2cccc(OC)c(=O)c2c(O)c1OC | . | . | . | . | . | . | / | / | / | / | /
Cc1cc(Cl)ccc1NC(=O)c1ccc2c(c1)OCO2 | . | . | . | . | . | . | / | / | / | / | /
O=C(NNC(=O)c1cc2ccccc2o1)c1ccc(F)cc1 | . | . | . | / | . | . | / | / | / | / | /
Cc1ccc(C)c(S(=O)(=O)C(C#N)c2nc3ccccc3nc2N2CCCC2)c1 (stereo not drawn) | . | . | 64.8 | . | 70.2 | . | . | . | . | . | .
COc1ccc(C2NN=C(c3ccc(C)cc3)S2)cc1OC (stereo not drawn) | 94 | . | 92 | . | 93 | . | . | . | . | . | .
COc1ccc2cc(C(=O)N3CCN(c4ccccc4OC)CC3)[nH]c2c1 | . | . | . | . | . | . | / | / | / | / | /
Cn1c(N)nc2nc(CCc3ccccc3)c(=O)[nH]c2c1=O | . | . | . | . | . | . | / | / | / | / | /
COc1cccc(/C(C)=N/N=C(\C)c2cccc(OC)c2)c1 | 66 | . | 61 | . | 81 | . | . | 56 | 85 | 55 | .
